# Screening results: PubChem BioAssay, Johns Hopkins Ion Channel Center
# TRPC4 inh: blocks the mouse TRPC4 cation channel | Q9QUQ5 | HEK293 TRPC4beta/mu-opioid, DAMGO-evoked Fluo4 calcium flux; hits give low values | B-score at 10 µM | hit rate 0.39% among 300,000;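 active = B-score over 3 SD under the library average, no early fluorescence shift, positive overall ratio signal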
#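 Assay system: HEK293 cells with stable TRPC4beta plus mu-opioid receptor expression. Dosing: single dose. Measured by: Fluo4 Ca2+ flux fluorescence. Also added: DAMGO in two steps, submaximal then maximal. Read-out: B score from integrated Fluo4 fluorescence ratio.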
# TRPC6 inhibitor: inhibitors of mouse TRPC6 channel | HEK293-TRPC6, membrane potential dye, ACh-evoked depolarization; hits give low values | B-score at 10 µM | hit rate 1.1% among 310,000 | AID 2553;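 active = B-score under library mean minus 3 SD, initial fluorescence not abnormally high, positive integrated signal ratio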;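 note: B-score derived from integrated fluorescence ratio over the kinetic read; more negative B-score means stronger inhibition of depolarization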
# Target sequence (Q61143 whole entry, looked up): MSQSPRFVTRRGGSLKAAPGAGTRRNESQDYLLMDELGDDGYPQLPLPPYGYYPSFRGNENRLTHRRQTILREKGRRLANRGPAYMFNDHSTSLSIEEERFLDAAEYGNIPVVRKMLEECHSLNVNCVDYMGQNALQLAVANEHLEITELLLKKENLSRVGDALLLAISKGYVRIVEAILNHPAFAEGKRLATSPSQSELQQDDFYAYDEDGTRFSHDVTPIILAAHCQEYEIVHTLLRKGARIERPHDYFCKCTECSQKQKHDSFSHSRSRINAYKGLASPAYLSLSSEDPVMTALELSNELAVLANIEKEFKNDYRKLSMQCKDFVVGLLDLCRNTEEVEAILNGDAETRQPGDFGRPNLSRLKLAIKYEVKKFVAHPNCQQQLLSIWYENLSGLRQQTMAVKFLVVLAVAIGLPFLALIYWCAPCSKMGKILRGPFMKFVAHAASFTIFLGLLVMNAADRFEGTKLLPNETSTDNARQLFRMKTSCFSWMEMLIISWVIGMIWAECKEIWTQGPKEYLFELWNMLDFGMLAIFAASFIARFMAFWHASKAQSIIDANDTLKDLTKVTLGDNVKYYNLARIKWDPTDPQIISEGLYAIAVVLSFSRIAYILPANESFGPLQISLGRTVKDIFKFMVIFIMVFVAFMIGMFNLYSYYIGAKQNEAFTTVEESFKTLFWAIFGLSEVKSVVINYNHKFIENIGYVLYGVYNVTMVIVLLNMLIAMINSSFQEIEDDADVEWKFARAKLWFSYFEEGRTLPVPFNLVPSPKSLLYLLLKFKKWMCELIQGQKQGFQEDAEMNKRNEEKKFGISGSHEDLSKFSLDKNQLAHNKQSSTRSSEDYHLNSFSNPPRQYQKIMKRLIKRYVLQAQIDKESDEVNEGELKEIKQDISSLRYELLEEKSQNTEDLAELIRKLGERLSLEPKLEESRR
# TRPC4 potent: allosterically enhances the mouse TRPC4 cation channel. Q9QUQ5. HEK293 TRPC4beta/mu-opioid, DAMGO EC20, Fluo-4 Ca2+ flux; hits give high values. B-score at 10 µM. hit rate 0.42% among 310,000. AID 2227;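 active = B-score of calcium response area above 5 SD of library B-scores, with initial fluorescence ratio within 5 SD of library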;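 note: B-score of integrated fluorescence ratio over time as area under calcium response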
# TRPC6 act: activates the mouse TRPC6 cation channel. HEK293-TRPC6 membrane potential dye fluorescence; hits give high values. B-score at 10 µM. Q61143. hit rate 0.13% among 310,000;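 active = B-score of the integrated fluorescence ratio above library mean plus 3 SD, and starting fluorescence ratio within library mean plus 5 SD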;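 note: higher score means more depolarization so channel activation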
# TRPC4 act: opens the mouse TRPC4 cation channel | HEK293 TRPC4beta/mu-opioid, Fluo4 calcium fluorescence; hits give high values | Q9QUQ5 | B-score at 10 µM | hit rate 0.49% among 310,000 | AID 2237;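 active = B-score above 5 SD of library B-scores, and initial fluorescence ratio not above library mean plus 5 SD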;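 note: positive B-score marks a calcium rise read as TRPC4 activation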
#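 system = HEK293 cells stably co-expressing mouse TRPC4beta and mu-opioid receptor | schedule = Fluo4 dye loading 45 min at room temperature, 110 s recording | measure = B-scored integrated calcium fluorescence ratio | signal = Fluo4 calcium-sensitive dye fluorescence, kinetic, 1 Hz baseline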
# TRPC4 spec 2: second check of whether TRPC6 inhibitors also affect mouse TRPC4; shares compounds with TRPC6 inhibitor; HEK293 TRPC4/MOR, membrane potential dye fluorescence; channel activated by saturating DAMGO dose; hit rate 42% among 920; inhibition, % at 10 µM; AID 2776;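 active = compounds whose fluorescence signal differed from control wells by over 3 SD, either direction, in both duplicate plates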
# TRPC4 spec: mouse TRPC4 off-target activity of TRPC6 inhibitors | hit rate 61% among 920 | HEK293 TRPC4/mu-opioid, membrane potential fluorescence | activity change, negative = inhibition, % at 10 µM | shares compounds with TRPC6 inhibitor;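 active = rise or fall in signal beyond 3 SD of buffer-only wells in both replicate plates, either sign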;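 note: integrated kinetic ratio of fluorescence range over baseline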
# HEK293 MPD ctr 2-1: parental HEK293 nonspecific activity of TRPC6 inhibitors, second screen. shares compounds with TRPC6 inhibitor. parental HEK293 membrane potential dye fluorescence; maximal acetylcholine challenge after compound addition. signal change vs control, % at 10 µM. hit rate 31% among 920. AID 2779;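 active = membrane potential signal moving either way by over 3 SD of the maximum-effect control, in both duplicate plates, meaning non-specific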
# HEK293 MPD ctr-1: counter-screen for TRPC6 inhibitors: effect in parental HEK293 cells; shares compounds with TRPC6 inhibitor; parental HEK293 membrane potential dye fluorescence; membrane potential signal change, % at 10 µM; hit rate 60% among 920;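 active = membrane potential signal shifting up or down by more than 3 SD of buffer-only wells, on both duplicate plates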
# HEK293 MPD ctr-2: counter-screen for TRPC6 modulators: effect in parental HEK293 cells | membrane potential signal change, % at 10 µM | shares compounds with TRPC6 inhibitor | membrane potential dye fluorescence | hit rate 51% among 2,400;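 active = membrane potential signal moves up or down beyond 5 SD from buffer-only wells, on both duplicate plates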
# HEK293 MPD ctr 2-2: second counter-screen for TRPC6 modulators: effect in parental HEK293 cells; inhibition, % at 10 µM; AID 488926; shares compounds with TRPC6 inhibitor; hit rate 14% among 2,400; membrane potential dye fluorescence; after compound, maximal acetylcholine stimulation;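 active = membrane potential signal drops by more than 5 SD from the mean control signal, in both duplicate plates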;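 note: plate controls were acetylcholine ECmax control wells for no effect and buffer only wells for full effect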
# TRPC4/MOR mod: mouse TRPC4 off-target activity of TRPC6 modulators | shares compounds with TRPC6 inhibitor | HEK293 TRPC4/mu-opioid, membrane potential fluorescence | percent change from control (negative = decrease, positive = increase), % at 10 µM | hit rate 69% among 2,400;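 active = membrane potential signal moved up or down beyond 5 SD of buffer control wells, in both duplicate plates, actives on both sides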;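 note: plate controls were assay buffer wells for no effect and DAMGO maximal-effect wells for full effect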
# TRPC4 ctr inh 2: second selectivity test of TRPC6 modulators against mouse TRPC4 | hit rate 55% among 2,400 | inhibition, % at 10 µM | shares compounds with TRPC6 inhibitor | HEK293 TRPC4/mu-opioid, membrane potential dye fluorescence; stimulated with maximal-effect DAMGO | AID 488928;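 active = drop in membrane potential signal beyond 5 SD of the control wells in both duplicate plates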;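 note: TRPC4 counter screen for TRPC6 hits run under conditions tuned for TRPC6 not TRPC4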
# TRPC6 block conf: confirmation of mouse TRPC6 inhibitors; shares compounds with TRPC6 inhibitor; inhibition, % at 10 µM; AID 488960; HEK293-TRPC6, membrane potential dye, ACh-evoked depolarization; hit rate 43% among 3,300;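 active = fluorescence ratio falls more than 5 SD below the full-stimulation control mean, in both duplicate runs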;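 note: integrated fluorescence ratio of peak minus minimum over baseline after agonist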
# TRPC6 act conf: confirmation of mouse TRPC6 activators | activation, % at 10 µM | shares compounds with TRPC6 inhibitor | HEK293-TRPC6 membrane potential dye fluorescence, FDSS | AID 488961 | hit rate 11% among 2,800;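 active = ratio signal rise beyond 5 SD above unstimulated control wells' mean, seen in both duplicate runs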;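 note: plate controls were buffer EC0 wells for no effect and acetylcholine ECmax response for full effect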
# Active calls of the source: *; i = inactive; · = no result given. Hits are enriched below; roughly 2.3% of the tested compounds scored in any of these assays.
SMILES,TRPC4 inh,TRPC6 inhibitor,TRPC4 potent,TRPC6 act,TRPC4 act,HEK293 MPD ctr-2,HEK293 MPD ctr 2-2,TRPC4/MOR mod,TRPC4 ctr inh 2,TRPC6 block conf,TRPC6 act conf,others
COc1ccc(C2C(C#N)=C(N)N(c3sc4c(c3C#N)CCCC4)C3=C2C(=O)CC(C)(C)C3)cc1OC (stereo unspecified),i,i,i,i,i,·,·,·,·,·,·,
CCOC(=O)c1cnc2c(C(=O)OC)cccc2c1NCc1cccnc1,i,-6.2*,i,i,i,i,i,14%*,i,i,i,
O=C(N/N=C/c1sc(N2CCOCC2)nc1-c1ccccc1)c1cccc(S(=O)(=O)N2CCCC2)c1,i,-5.9*,i,i,i,454%*,i,-56%*,i,i,i,
CC1=NN(C(N)=S)C(=O)C1N=Nc1ccc(C)c(Br)c1 (stereo unspecified),i,i,i,i,i,·,·,·,·,·,·,
CC1CN(S(=O)(=O)c2ccc(C(=O)N(CCCN(C)C)c3nc4c(Cl)cccc4s3)cc2)CC(C)O1 (stereo unspecified),i,-7.5*,i,i,i,i,i,-14%*,68%*,i,i,
CCN(CC)CCCNc1nc2ccccc2c2nc(-c3ccncc3)nn12,i,-7.2*,i,i,i,·,·,·,·,69%*,i,TRPC4 spec 2=61%*;TRPC4 spec=-23%*;HEK293 MPD ctr 2-1=-0.5%*;HEK293 MPD ctr-1=-316%*
COc1cccc(N2CCN(C3CCCC(C)C3)CC2)c1 (stereo unspecified),i,-5.8*,i,i,i,184%*,i,38%*,48%*,i,·,
Cc1cc(OCC(=O)NCCCn2ccnc2)c2c(C)c(C)c(=O)oc2c1,i,-6.1*,i,i,i,-276%*,i,-48%*,36%*,i,i,
COc1ccc(OC)c2c(C)cc(N3CCCN(C)CC3)nc12,i,-11*,i,i,i,-246%*,74%*,-40%*,69%*,68%*,i,
CCN1CCN(c2ccc(S(=O)(=O)N3CCCCC3)cc2NC(=O)COc2cc(C)ccc2Cl)CC1,i,-5.7*,25*,i,i,i,i,i,54%*,i,i,
O=C(Nc1nnc(C2=COCCO2)o1)c1cccc([N+](=O)[O-])c1,i,i,i,i,i,·,·,·,·,·,·,
O=C(Nc1cc2c(cc1C(=O)O)OCCCO2)c1ccc(F)cc1F,i,i,i,i,i,·,·,·,·,·,·,
COC(=O)c1ccccc1S(=O)(=O)NCc1nc2nc(C)cc(C)n2n1,i,i,i,i,i,·,·,·,·,·,·,
Cn1c(=O)c(Nc2ccc(O)cc2)c2c3c(cccc31)C(=O)c1ccccc1-2,i,-6*,i,i,i,i,i,-27%*,59%*,i,i,
O=C(Nc1cccnc1Cl)c1cc(-c2cccc(O)c2)on1,i,i,i,i,i,·,·,·,·,·,·,
COc1ccccc1C1CCN(C(=O)c2ccccc2)CC1,i,i,i,i,i,·,·,·,·,·,·,
O=C(Cc1ccc(S(=O)(=O)N2CCOCC2)s1)NCCc1ccc(F)cc1,i,i,i,i,i,·,·,·,·,·,·,
COc1ccc(-c2cn(-c3ccc(Cl)cc3)c3[n+]2CCCCC3)cc1,i,i,i,i,i,·,·,·,·,·,·,
CN(CCc1ccccn1)C(=O)Nc1ccc(Cl)cc1,i,i,i,i,i,·,·,·,·,·,·,
CCC(C)NC(=O)COC(=O)c1ccc(Cl)cc1O (stereo unspecified),i,i,i,i,i,·,·,·,·,·,·,
COc1ccccc1Nc1nc(NCC2CCCO2)c2ccccc2n1 (stereo unspecified),-7*,-8.8*,i,i,i,·,·,·,·,112%*,i,TRPC4 spec 2=32%*;TRPC4 spec=-13%*;HEK293 MPD ctr 2-1=i;HEK293 MPD ctr-1=-139%*
Cc1ccc(S(=O)(=O)N2CCC(=O)N(CCOC(=O)Nc3cc(C)cc(C)c3)CC2)cc1,i,-8.3*,i,14*,i,i,i,12%*,i,90%*,142%*,
Cc1ccc[n+](CC(=O)c2cc3ccccc3oc2=O)c1,i,-6.5*,i,i,i,-76%*,i,-22%*,i,70%*,i,
O=c1c2cc(Cl)ccc2nc(-c2ccccc2)n1O,i,i,i,i,i,·,·,·,·,·,·,
O=c1c([N+](=O)[O-])c(NCCN2CCCCCC2)c2ccccc2n1-c1ccccc1,i,-6.3*,i,i,i,i,i,-16%*,80%*,50%*,i,
CCN(CC)CCN(C(=O)c1ccc(Br)s1)c1nc2cc3c(cc2s1)OCCO3,i,i,i,i,i,·,·,·,·,·,·,
O=C(Nc1cccc(CNCCc2c[nH]c3ccccc23)c1)c1ccccc1Cl,i,-6.5*,i,i,i,i,i,-15%*,80%*,55%*,i,
O=C(COC(=O)/C=C/c1ccccc1Cl)NCCc1ccc(Cl)cc1Cl,i,i,i,i,i,·,·,·,·,·,·,
Cc1ccc(S(=O)(=O)N2CCN(C(=O)c3cccc(F)c3)CC2)cc1,i,-6.1*,i,i,i,i,i,i,i,70%*,·,
CCC1Nc2ncnc(N3CCN(c4ccccc4)CC3)c2N(Cc2ccc(Br)cc2)C1=O (stereo unspecified),i,i,i,i,i,·,·,·,·,·,·,
